Test results from ChEMBL document CHEMBL1123819, “Synthesis and antifungal activity of a series of novel 1,2-disubstituted propenones” (1987).
Converted amounts (≈) assume the structure as drawn.

How the values were obtained:
Format in all cases: functional
Candida albicans = assay: Antifungal activity against Candida albicans was determined in vitro
How it was run: (§1)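 Broth microdilution in Sabouraud's glucose broth; MIC read as the fungistatic end point. Final inocula were 1 × 10^5 cells/mL for the yeast and 1 × 10^5 conidia/mL for the mould and the dermatophyte.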

Trichophyton benhamiae = assay: Antifungal activity against Trichophyton asteroides was determined in vitro; how it was run: as §1
Aspergillus fumigatus = assay: Antifungal activity against Aspergillus fumigatus was determined in vitro; how it was run: as §1

| SMILES | MIC (Candida albicans) [µg/mL] | MIC (Trichophyton benhamiae) [µg/mL] | MIC (Aspergillus fumigatus) [µg/mL] |
| --- | --- | --- | --- |
| C=C(C(=O)c1ccc(-c2ccccc2)cc1)n1cnc2ccccc2c1=O | > 100 | 25 (≈ 70.9 µM) | > 100 |
| C=C(C(=O)c1ccccc1)n1cc(Cl)ccc1=O | 6.3 (≈ 24.3 µM) | 3.1 (≈ 11.9 µM) | 25 (≈ 96.3 µM) |
| C=C(C(=O)c1ccc(Cl)cc1)n1ncc2ccccc2c1=O | 0.8 (≈ 2.57 µM) | 1.6 (≈ 5.15 µM) | 6.3 (≈ 20.3 µM) |
| C=C(Cn1ccccc1=O)C(=O)c1ccsc1 | 50 (≈ 204 µM) | 6.3 (≈ 25.7 µM) | 50 (≈ 204 µM) |
| C=C(C(=O)c1cccs1)c1ccccc1 | 1.6 (≈ 7.47 µM) | 0.2 (≈ 0.933 µM) | 1.6 (≈ 7.47 µM) |
| COCC(C(=O)c1ccc(OC)cc1)n1cncn1 (stereo not drawn) | 3.1 (≈ 11.9 µM) | 3.1 (≈ 11.9 µM) | 100 (≈ 383 µM) |
| C=C(Cn1cncn1)C(=O)c1ccsc1 | 12.5 (≈ 57 µM) | 6.3 (≈ 28.7 µM) | 100 (≈ 456 µM) |
| COc1ccc(C(=O)C(CO)n2cncn2)cc1 (stereo not drawn) | 3.1 (≈ 12.5 µM) | 3.1 (≈ 12.5 µM) | 100 (≈ 404 µM) |
| C=C(Cc1ccccc1)C(=O)c1cccs1 | > 100 | 6.3 (≈ 27.6 µM) | 100 (≈ 438 µM) |
| C=C(C(=O)c1ccc(Cl)cc1)n1ccccc1=O | 1.6 (≈ 6.16 µM) | 0.8 (≈ 3.08 µM) | 2.5 (≈ 9.63 µM) |
| C=C(C(=O)c1ccc(Cl)cc1)N1CC(=O)N=CC1=O | 12.5 (≈ 45.2 µM) | 12.5 (≈ 45.2 µM) | > 100 |
| C=C(C(=O)c1ccco1)n1cncn1 | 0.8 (≈ 4.23 µM) | 3.1 (≈ 16.4 µM) | 6.3 (≈ 33.3 µM) |
| C=C(C(=O)c1cccs1)c1ccc(Cl)cc1 | 3.1 (≈ 12.5 µM) | 0.1 (≈ 0.402 µM) | 3.1 (≈ 12.5 µM) |
| C=C(C(=O)c1ccc(C)cc1)n1cncn1 | 0.2 (≈ 0.938 µM) | 0.8 (≈ 3.75 µM) | 6.3 (≈ 29.5 µM) |
| C=C(CN(C)C)C(=O)c1ccc(Cl)cc1 | 12.5 (≈ 55.9 µM) | 6.3 (≈ 28.2 µM) | 12.5 (≈ 55.9 µM) |
| C=C(C(=O)c1ccc(Cl)cc1)N1C(=O)C=NC(=O)C1C (stereo not drawn) | 6.3 (≈ 21.7 µM) | 3.1 (≈ 10.7 µM) | 6.3 (≈ 21.7 µM) |
| C=C(C(=O)c1ccc(OC)cc1)n1cnc2ccccc2c1=O | 1.6 (≈ 5.22 µM) | 0.4 (≈ 1.31 µM) | 6.3 (≈ 20.6 µM) |
| C=C(C(=O)c1ccc(C(=O)OC)cc1)n1ccccc1=O | 3.1 (≈ 10.9 µM) | 3.1 (≈ 10.9 µM) | 50 (≈ 177 µM) |
| C=C(C(=O)c1ccc(F)cc1)n1cncn1 | 0.4 (≈ 1.84 µM) | 0.8 (≈ 3.68 µM) | 6.3 (≈ 29 µM) |
| C=C(Cn1cncn1)C(=O)c1ccc(Cl)cc1 | 0.4 (≈ 1.61 µM) | 1.6 (≈ 6.46 µM) | 12.5 (≈ 50.5 µM) |
| C=C(C(=O)C(C)(C)C)n1cncn1 | 0.4 (≈ 2.23 µM) | 6.3 (≈ 35.2 µM) | 6.3 (≈ 35.2 µM) |

| SMILES | MIC (Candida albicans) [µg/mL] | MIC (Trichophyton benhamiae) [µg/mL] | MIC (Aspergillus fumigatus) [µg/mL] |
| --- | --- | --- | --- |
| C=C(C(=O)c1ccc(OC)cc1)n1cncn1 | 0.8 (≈ 3.49 µM) | 0.8 (≈ 3.49 µM) | 12.5 (≈ 54.5 µM) |
| C=C(C(=O)c1ccc(Cl)cc1Cl)c1ccc(Cl)cc1Cl | 6.3 (≈ 18.2 µM) | 0.4 (≈ 1.16 µM) | > 100 |
| C=C(Cn1cncn1)C(=O)c1ccc(OC)cc1 | 12.5 (≈ 51.4 µM) | 6.3 (≈ 25.9 µM) | > 100 |
| C=C(Cn1ccccc1=O)C(=O)c1ccc(-c2ccccc2)cc1 | 6.3 (≈ 20 µM) | 0.8 (≈ 2.54 µM) | 50 (≈ 159 µM) |
| C=C(C(=O)c1ccccc1OC)n1ccccc1=O | 3.1 (≈ 12.1 µM) | 1.6 (≈ 6.27 µM) | > 100 |
| C=C(Cn1c(=O)ccc2ccccc21)C(=O)c1ccc(Cl)cc1 | 25 (≈ 77.2 µM) | 3.1 (≈ 9.57 µM) | 100 (≈ 309 µM) |
| C=C(C(C)=O)n1cncn1 | 12.5 (≈ 91.1 µM) | 3.1 (≈ 22.6 µM) | 25 (≈ 182 µM) |
| Clc1ccc(COC(Cn2ccnc2)c2ccc(Cl)cc2Cl)c(Cl)c1 (stereo not drawn) [MICONAZOLE] | 3.1 (≈ 7.45 µM) | 0.1 (≈ 0.24 µM) | 6.3 (≈ 15.1 µM) |
| C=C(C(=O)c1ccc(Cl)cc1)n1cc(C)ccc1=O | 0.8 (≈ 2.92 µM) | 0.8 (≈ 2.92 µM) | 3.1 (≈ 11.3 µM) |
| C=C(C(=O)c1ccc(Cl)cc1Cl)n1cccn1 | 0.8 (≈ 2.99 µM) | 1.6 (≈ 5.99 µM) | 25 (≈ 93.6 µM) |
| C=C(C(=O)Nc1ccc(Cl)cc1)c1ccc(Cl)cc1Cl | > 100 | > 100 | > 100 |
| C=C(C(=O)N1CCOCC1)c1ccc(Cl)cc1Cl | > 100 | > 100 | > 100 |
| C=C(C(=O)c1ccc(Cl)cc1)n1cnc2ccccc2c1=O | 0.1 (≈ 0.322 µM) | 0.1 (≈ 0.322 µM) | 0.4 (≈ 1.29 µM) |
| C=C(C(=O)c1ccc(Cl)cc1)n1cncn1 | 0.2 (≈ 0.856 µM) | 1.6 (≈ 6.85 µM) | 6.3 (≈ 27 µM) |
| C=C(C(=O)c1ccccc1)n1ccccc1=O | 6.3 (≈ 28 µM) | 1.6 (≈ 7.1 µM) | 50 (≈ 222 µM) |
| Clc1ccc(COC(Cn2ccnc2)c2ccc(Cl)cc2Cl)cc1 (stereo not drawn) [ECONAZOLE] | 3.1 (≈ 8.12 µM) | 0.1 (≈ 0.262 µM) | 3.1 (≈ 8.12 µM) |
| O=C(c1ccc(Cl)cc1)C(CO)n1cnc2ccccc2c1=O (stereo not drawn) | 0.8 (≈ 2.43 µM) | 0.8 (≈ 2.43 µM) | 6.3 (≈ 19.2 µM) |
| C=C(C(=O)c1ccc(Cl)cc1)n1c(=O)ccc2ccccc21 | 3.1 (≈ 10 µM) | 0.2 (≈ 0.646 µM) | 1.6 (≈ 5.17 µM) |
| C=C(C(=O)c1ccc(Cl)cc1Cl)n1ccccc1=O | 0.8 (≈ 2.72 µM) | 0.8 (≈ 2.72 µM) | 25 (≈ 85 µM) |
| C=C(C(=O)c1ccc(Cl)cc1)n1c(O)nc2ccccc21 | 6.3 (≈ 21.1 µM) | 3.1 (≈ 10.4 µM) | 12.5 (≈ 41.8 µM) |
| CC(C(=O)c1ccc(Cl)cc1)n1ccccc1=O (stereo not drawn) | > 100 | > 100 | > 100 |

| SMILES | MIC (Candida albicans) [µg/mL] | MIC (Trichophyton benhamiae) [µg/mL] | MIC (Aspergillus fumigatus) [µg/mL] |
| --- | --- | --- | --- |
| C=C(C(=O)c1ccc(Cl)cc1)n1c(=O)n(C)c2ccccc21 | 1.6 (≈ 5.12 µM) | 0.4 (≈ 1.28 µM) | 1.6 (≈ 5.12 µM) |
| C=C(C(=O)c1ccc(Cl)cc1)n1cc(Cl)ccc1=O | 0.8 (≈ 2.72 µM) | 0.8 (≈ 2.72 µM) | 3.1 (≈ 10.5 µM) |
| C=C(C(=O)c1cccs1)n1cncn1 | 0.4 (≈ 1.95 µM) | 1.6 (≈ 7.8 µM) | 6.3 (≈ 30.7 µM) |
| C=C(C)C(=O)c1ccco1 | 25 (≈ 184 µM) | 1.6 (≈ 11.8 µM) | 25 (≈ 184 µM) |
| CC/C=C(\C(=O)c1ccc(Cl)cc1)n1ccccc1=O | > 100 | 25 (≈ 86.9 µM) | > 100 |
| C=C(Cn1ccccc1=O)C(=O)c1ccc(Cl)cc1 | 1.6 (≈ 5.85 µM) | 0.8 (≈ 2.92 µM) | 25 (≈ 91.3 µM) |
| C=C(C(=O)c1ccc(-c2ccccc2)cc1)n1ccccc1=O | 0.8 (≈ 2.65 µM) | 0.4 (≈ 1.33 µM) | 12.5 (≈ 41.5 µM) |
| C=C(Cn1ccccc1=O)C(=O)c1ccc(OC)cc1 | 25 (≈ 92.8 µM) | 6.3 (≈ 23.4 µM) | 100 (≈ 371 µM) |
| C=C(C(=O)c1ccc(F)cc1)c1ccc(Cl)cc1Cl | 3.1 (≈ 10.5 µM) | 0.4 (≈ 1.36 µM) | 12.5 (≈ 42.4 µM) |
| C=C(C(=O)c1ccc(C#N)cc1)n1cncn1 | 1.6 (≈ 7.14 µM) | 6.3 (≈ 28.1 µM) | 25 (≈ 111 µM) |
| C=C(Cn1cnc2ccccc2c1=O)C(=O)c1ccc(Cl)cc1 | 3.1 (≈ 9.55 µM) | 3.1 (≈ 9.55 µM) | 6.3 (≈ 19.4 µM) |
| C=C(C(=O)c1ccc(-c2ccccc2)cc1)n1cncn1 | 0.4 (≈ 1.45 µM) | 0.2 (≈ 0.726 µM) | 3.1 (≈ 11.3 µM) |
| C=C(C(=O)c1ccc(Cl)cc1)n1cnccc1=O | 0.4 (≈ 1.53 µM) | 1.6 (≈ 6.14 µM) | 3.1 (≈ 11.9 µM) |
| O=C(/C(=C/c1ccc(F)cc1)n1ccccc1=O)c1ccc(Cl)cc1 | > 100 | 12.5 (≈ 35.3 µM) | > 100 |
| C=C(Cn1cccn1)C(=O)c1ccc(-c2ccccc2)cc1 | 6.3 (≈ 21.8 µM) | 0.8 (≈ 2.77 µM) | 12.5 (≈ 43.4 µM) |
| C=C(C(=O)c1ccc(Cl)cc1)n1cc(C(=O)OC)ccc1=O | 0.8 (≈ 2.52 µM) | 0.8 (≈ 2.52 µM) | 3.1 (≈ 9.76 µM) |
| Clc1ccccc1C(c1ccccc1)(c1ccccc1)n1ccnc1 [CLOTRIMAZOLE] | 1.6 (≈ 4.64 µM) | 0.1 (≈ 0.29 µM) | 1.6 (≈ 4.64 µM) |
| C=C(Cn1cncn1)C(=O)c1ccc(-c2ccccc2)cc1 | 1.6 (≈ 5.53 µM) | 0.4 (≈ 1.38 µM) | 12.5 (≈ 43.2 µM) |
| C=C(C(=O)C(C)(C)C)n1ccccc1=O | 50 (≈ 244 µM) | 6.3 (≈ 30.7 µM) | > 100 |
